Experimental data: ChEMBL document CHEMBL1159109, “Design and synthesis of some new quinoline-3-carbohydrazone derivatives as potential antimycobacterial agents” (Bioorg Med Chem Lett, 2010)
Values after ≈ are worked out from the molar mass of the structure shown.

Columns and labels:
[1] = test system: Mycolicibacterium fortuitum; assay: Antimycobacterial activity against Mycobacterium fortuitum ATCC 19542 after 7 days by resazurin assay; format: functional; conditions: ATCC 19542, 168 h
Method in brief: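 M. fortuitum ATCC 19542 culture diluted to McFarland 2 standard in medium and dispensed into 96-well plates. Compounds came from 2 mg/mL DMF stocks and were screened at 1, 10 and 100, then retested at […]. Controls received DMF alone. After 7 days at 37 °C, 0.01% resazurin was added and colour read after 1 h at 37 °C. MIC was the level keeping the dye blue.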

Mycobacterium = assay: Inhibition of Mycobacterium membrane bound ATP synthase; set-up: concentration or dose not given beside the values; conditions: concentration not given here
[2] = test system: Mycolicibacterium smegmatis; assay: Antimycobacterial activity against Mycobacterium smegmatis MC2 155 ATCC 19420 after 7 days by resazurin assay; format: functional; conditions: MC2 155 ATCC 19420, 168 h
Method in brief: (§1)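 Broth microdilution resazurin assay. Culture diluted to McFarland 2 standard in the same medium and added to fresh medium. Test compounds from 2 mg/mL DMF stocks, first tested at 1, 10 and 100, then at 0.3125–5; DMF-only controls. Incubated 37 °C for 7 days, then 0.01% resazurin added. Blue-to-pink change scored; MIC taken as lowest concentration preventing the colour change.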

Vero = assay: Cytotoxicity against african green monkey Vero cells after 72 hrs by MTT assay; format: cell-based; conditions: Chlorocebus sabaeus
Method in brief: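 Cells were exposed for 72 h, then viability was read as cellular conversion of MTT to formazan with a non-radioactive cell proliferation kit.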

[3] = test system: Mycobacterium tuberculosis; assay: Antimycobacterial activity against Mycobacterium tuberculosis H37Rv ATCC 27294 after 7 days by resazurin assay; format: functional; conditions: H37Rv ATCC 27294, 168 h; method in brief: as §1

CN(C)C(=O)C[C@H](CSc1ccccc1)Nc1c(C(=O)N/N=C/c2ccc(OC(F)(F)F)cc2)cnc2c(C(F)(F)F)cccc12
MIC [1]: 5 µg/mL (≈ 7.53 µM)
inhibition (Mycobacterium): 90%
MIC [2]: > 100 µg/mL
IC50 (Vero): > 62.5 µg/mL
MIC [3]: 5 µg/mL (≈ 7.53 µM)

CN(C)C(=O)C[C@H](CSc1ccccc1)Nc1c(C(=O)N/N=C/c2cccc(OC(F)(F)C(F)F)c2)cnc2ccc(F)cc12
MIC [1]: 1 µg/mL (≈ 1.55 µM)
inhibition (Mycobacterium): > 95%
MIC [2]: 2.5 µg/mL (≈ 3.87 µM)
IC50 (Vero): > 62.5 µg/mL
MIC [3]: 0.625 µg/mL (≈ 0.968 µM)

CSCC/C=N/NC(=O)c1cnc2c(C(F)(F)F)cccc2c1N[C@@H](CSc1ccccc1)CC(=O)N(C)C
MIC [1]: > 100 µg/mL
inhibition (Mycobacterium): 90%
MIC [2]: > 100 µg/mL
MIC [3]: 10 µg/mL (≈ 17.3 µM)

CN(C)C(=O)C[C@H](CSc1ccccc1)Nc1c(C(=O)N/N=C/c2ccc(Br)s2)cnc2c(C(F)(F)F)cccc12
MIC [1]: > 100 µg/mL
inhibition (Mycobacterium): 90%
MIC [2]: > 100 µg/mL
IC50 (Vero): > 62.5 µg/mL
MIC [3]: 10 µg/mL (≈ 15 µM)

CN(C)C(=O)C[C@H](CSc1ccccc1)Nc1c(C(=O)N/N=C/c2ccc(F)cc2)cnc2ccc(F)cc12
MIC [1]: 5 µg/mL (≈ 9.13 µM)
inhibition (Mycobacterium): 95%
MIC [2]: 10 µg/mL (≈ 18.3 µM)
IC50 (Vero): > 62.5 µg/mL
MIC [3]: 1 µg/mL (≈ 1.83 µM)

CN(C)C(=O)C[C@H](CSc1ccccc1)Nc1c(C(=O)N/N=C/c2ccc(Br)s2)cnc2ccc(F)cc12
MIC [1]: > 100 µg/mL
inhibition (Mycobacterium): 0%
MIC [2]: > 100 µg/mL
MIC [3]: > 100 µg/mL

CCCCCCCC/C=N/NC(=O)c1cnc2c(C(F)(F)F)cccc2c1N[C@@H](CSc1ccccc1)CC(=O)N(C)C
MIC [1]: 5 µg/mL (≈ 8.12 µM)
inhibition (Mycobacterium): > 95%
MIC [2]: 10 µg/mL (≈ 16.2 µM)
IC50 (Vero): > 62.5 µg/mL
MIC [3]: 1 µg/mL (≈ 1.62 µM)

CN(C)C(=O)C[C@H](CSc1ccccc1)Nc1c(C(=O)N/N=C/c2ccccc2F)cnc2c(C(F)(F)F)cccc12
MIC [1]: > 100 µg/mL
inhibition (Mycobacterium): 90%
MIC [2]: 5 µg/mL (≈ 8.37 µM)
IC50 (Vero): > 62.5 µg/mL
MIC [3]: 2.5 µg/mL (≈ 4.18 µM)

COc1ccc(/C=N/NC(=O)c2cnc3c(C(F)(F)F)cccc3c2N[C@@H](CSc2ccccc2)CC(=O)N(C)C)c(F)c1
MIC [1]: > 100 µg/mL
inhibition (Mycobacterium): 90%
MIC [2]: > 100 µg/mL
MIC [3]: 10 µg/mL (≈ 15.9 µM)

CN(C)C(=O)C[C@H](CSc1ccccc1)Nc1c(C(=O)N/N=C/c2cc(F)ccc2O)cnc2c(C(F)(F)F)cccc12
MIC [1]: > 100 µg/mL
inhibition (Mycobacterium): 0%
MIC [2]: > 100 µg/mL
MIC [3]: 10 µg/mL (≈ 16.3 µM)

CSc1ccccc1/C=N/NC(=O)c1cnc2ccc(F)cc2c1N[C@@H](CSc1ccccc1)CC(=O)N(C)C
MIC [1]: > 100 µg/mL
inhibition (Mycobacterium): 0%
MIC [2]: > 100 µg/mL
MIC [3]: > 100 µg/mL

CN(C)C(=O)C[C@H](CSc1ccccc1)Nc1c(C(=O)N/N=C/c2cc(F)ccc2O)cnc2ccc(F)cc12
MIC [1]: > 100 µg/mL
inhibition (Mycobacterium): 0%
MIC [2]: > 100 µg/mL
MIC [3]: 10 µg/mL (≈ 17.7 µM)

CO[C@H]1/C=C/O[C@@]2(C)Oc3c(C)c(O)c4c(O)c(c(/C=N/N5CCN(C)CC5)c(O)c4c3C2=O)NC(=O)/C(C)=C\C=C\[C@H](C)[C@H](O)[C@@H](C)[C@@H](O)[C@@H](C)[C@H](OC(C)=O)[C@@H]1C [RIFAMPIN]
MIC [1]: 1.5 µg/mL (≈ 1.82 µM)
inhibition (Mycobacterium): > 95%
MIC [2]: 1.5 µg/mL (≈ 1.82 µM)
IC50 (Vero): > 62.5 µg/mL
MIC [3]: 0.5 µg/mL (≈ 0.608 µM)

COc1ccc(/C=N/NC(=O)c2cnc3c(C(F)(F)F)cccc3c2N[C@@H](CSc2ccccc2)CC(=O)N(C)C)cc1
MIC [1]: > 100 µg/mL
inhibition (Mycobacterium): 0%
MIC [2]: > 100 µg/mL
MIC [3]: > 100 µg/mL

COc1ccc(/C=N/NC(=O)c2cnc3ccc(F)cc3c2N[C@@H](CSc2ccccc2)CC(=O)N(C)C)c(F)c1
MIC [1]: > 100 µg/mL
inhibition (Mycobacterium): 0%
MIC [2]: > 100 µg/mL
MIC [3]: 5 µg/mL (≈ 8.66 µM)

CN(C)C(=O)C[C@H](CSc1ccccc1)Nc1c(C(=O)N/N=C/c2cccnc2)cnc2ccc(F)cc12
MIC [1]: 10 µg/mL (≈ 18.8 µM)
inhibition (Mycobacterium): 90%
MIC [2]: > 100 µg/mL
IC50 (Vero): > 62.5 µg/mL
MIC [3]: 5 µg/mL (≈ 9.42 µM)

NNC(=O)c1ccncc1 [ISONIAZID]
MIC [1]: 12.5 µg/mL (≈ 91.1 µM)
inhibition (Mycobacterium): > 95%
MIC [2]: 50 µg/mL (≈ 365 µM)
IC50 (Vero): > 62.5 µg/mL
MIC [3]: 1 µg/mL (≈ 7.29 µM)

CN(C)C(=O)C[C@H](CSc1ccccc1)Nc1c(C(=O)N/N=C/c2ccc(F)cc2)cnc2c(C(F)(F)F)cccc12
MIC [1]: 10 µg/mL (≈ 16.7 µM)
inhibition (Mycobacterium): 90%
MIC [2]: > 100 µg/mL
IC50 (Vero): > 62.5 µg/mL
MIC [3]: 5 µg/mL (≈ 8.37 µM)

COc1ccc(/C=N/NC(=O)c2cnc3c(C(F)(F)F)cccc3c2N[C@@H](CSc2ccccc2)CC(=O)N(C)C)cc1O
MIC [1]: 10 µg/mL (≈ 16 µM)
inhibition (Mycobacterium): 90%
MIC [2]: > 100 µg/mL
IC50 (Vero): > 62.5 µg/mL
MIC [3]: 5 µg/mL (≈ 7.99 µM)

COc1ccc(/C=N/NC(=O)c2cnc3ccc(F)cc3c2N[C@@H](CSc2ccccc2)CC(=O)N(C)C)cc1O
MIC [1]: 5 µg/mL (≈ 8.69 µM)
inhibition (Mycobacterium): 90%
MIC [2]: > 100 µg/mL
IC50 (Vero): > 62.5 µg/mL
MIC [3]: 5 µg/mL (≈ 8.69 µM)

CN(C)C(=O)C[C@H](CSc1ccccc1)Nc1c(C(=O)N/N=C/c2ccc(OC(F)(F)F)cc2)cnc2ccc(F)cc12
MIC [1]: 5 µg/mL (≈ 8.15 µM)
inhibition (Mycobacterium): 90%
MIC [2]: > 100 µg/mL
IC50 (Vero): > 62.5 µg/mL
MIC [3]: 2.5 µg/mL (≈ 4.07 µM)

CSc1ccccc1/C=N/NC(=O)c1cnc2c(C(F)(F)F)cccc2c1N[C@@H](CSc1ccccc1)CC(=O)N(C)C
MIC [1]: > 100 µg/mL
inhibition (Mycobacterium): 0%
MIC [2]: > 100 µg/mL
MIC [3]: > 100 µg/mL

CCCCCCCC/C=N/NC(=O)c1cnc2ccc(F)cc2c1N[C@@H](CSc1ccccc1)CC(=O)N(C)C
MIC [1]: 5 µg/mL (≈ 8.84 µM)
inhibition (Mycobacterium): > 95%
MIC [2]: 10 µg/mL (≈ 17.7 µM)
IC50 (Vero): > 62.5 µg/mL
MIC [3]: 1 µg/mL (≈ 1.77 µM)

CN(C)C(=O)C[C@H](CSc1ccccc1)Nc1c(C(=O)N/N=C/c2cccc(OC(F)(F)C(F)F)c2)cnc2c(C(F)(F)F)cccc12
MIC [1]: 2.5 µg/mL (≈ 3.59 µM)
inhibition (Mycobacterium): > 95%
MIC [2]: 5 µg/mL (≈ 7.19 µM)
IC50 (Vero): > 62.5 µg/mL
MIC [3]: 1 µg/mL (≈ 1.44 µM)

COc1ccc(/C=N/NC(=O)c2cnc3ccc(F)cc3c2N[C@@H](CSc2ccccc2)CC(=O)N(C)C)cc1
MIC [1]: > 100 µg/mL
inhibition (Mycobacterium): 0%
MIC [2]: > 100 µg/mL
MIC [3]: 10 µg/mL (≈ 17.9 µM)

CN(C)C(=O)C[C@H](CSc1ccccc1)Nc1c(C(=O)N/N=C/c2cccnc2)cnc2c(C(F)(F)F)cccc12
MIC [1]: 1 µg/mL (≈ 1.72 µM)
inhibition (Mycobacterium): > 95%
MIC [2]: 2.5 µg/mL (≈ 4.31 µM)
IC50 (Vero): > 62.5 µg/mL
MIC [3]: 0.625 µg/mL (≈ 1.08 µM)

CN(C)C(=O)C[C@H](CSc1ccccc1)Nc1c(C(=O)N/N=C/c2ccccc2F)cnc2ccc(F)cc12
MIC [1]: 5 µg/mL (≈ 9.13 µM)
inhibition (Mycobacterium): > 95%
MIC [2]: 10 µg/mL (≈ 18.3 µM)
IC50 (Vero): > 62.5 µg/mL
MIC [3]: 1 µg/mL (≈ 1.83 µM)

CSCC/C=N/NC(=O)c1cnc2ccc(F)cc2c1N[C@@H](CSc1ccccc1)CC(=O)N(C)C
MIC [1]: > 100 µg/mL
inhibition (Mycobacterium): 0%
MIC [2]: > 100 µg/mL
MIC [3]: > 100 µg/mL
